In series [1] the test system is Staphylococcus aureus. Kind of series: Antibacterial activity against Staphylococcus aureus measured at MIC after 18 hrs by halo zone test. In kind it is functional. An outline of the steps: (§1)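 Disk diffusion. Strains subcultured 18 h at 37 °C in BHI, then suspended in saline by McFarland to about 10⁵ CFU/mL. Suspension mixed 1:1 with antibiotic agar at 40 °C and plated. 6.0 mm paper disks loaded with dilutions from a DMSO stock (1 mg per 100 of DMSO). Incubated 18 h at 36 °C. Inhibition zone (mm) measured at the MIC. Amoxicillin and DMSO disks as controls.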

Series [2] is described as follows: Cytotoxicity against rat H9c2 cells assessed as cell viability at 1.57 to 200 mg/mL after 48 hrs by MTT assay. In kind it is cell-based. Particulars: read-out: Activity. The method, boiled down:
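Subconfluent H9c2 cardiac myoblasts treated with increasing concentrations for 48 h at 37 °C in 5% CO₂, alongside untreated cells. Then washed in PBS and given MTT (5 mg/mL) for 45 min at 37 °C. Crystals dissolved in acid isopropanol, absorbance read at 570 nm. Viability is absorbance of treated relative to untreated cells. Triplicate. DMSO and amoxicillin controls.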
(In general: Formazan colour is commonly taken as a measure of viable cells.)

In series [3] the test system is Streptococcus pyogenes. Kind of series: Antibacterial activity against Streptococcus pyogenes after 18 hrs by macro-dilution test. Format: functional. An outline of the steps:
(§2)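 Tube macro-dilution. Compounds in DMSO serially diluted to final […]. 24 h old inoculum added to each tube. Standard inoculum […]. Incubated 18 h at 37 °C. MIC is the lowest concentration with no visible growth, read visually. DMSO negative and amoxicillin positive controls.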

In series [4] the test system is Escherichia coli. Kind of series: Antibacterial activity against Escherichia coli measured at MIC after 18 hrs by halo zone test. In kind it is functional. An outline of the steps:
as §1

Series [5] has as its system Staphylococcus aureus. Kind of series: Antibacterial activity against Staphylococcus aureus after 18 hrs by macro-dilution test. Format: functional. An outline of the steps: as §2
In series [6] the test system is Salmonella typhimurium. Kind of series: Antibacterial activity against Salmonella Typhimurium measured at MIC after 18 hrs by halo zone test. In kind it is functional, Salmonella enterica subsp. enterica serovar Typhimurium. The method, boiled down: as §1
Series [7] deals with Salmonella typhimurium. Kind of series: Antibacterial activity against Salmonella Typhimurium after 18 hrs by macro-dilution test. Format: functional, Salmonella enterica subsp. enterica serovar Typhimurium. Particulars: Salmonella enterica. The method, boiled down:
as §2

Series [8] relates to Escherichia coli. Kind of series: Antibacterial activity against Escherichia coli after 18 hrs by macro-dilution test. Format: functional. An outline of the steps:
as §2

Series [9] relates to Streptococcus pyogenes. Kind of series: Antibacterial activity against Streptococcus pyogenes measured at MIC after 18 hrs by halo zone test. Format: functional. The method, boiled down: as §1
The mark [10] stands for this setting: in the assay text read “1.57 to 200 ug/mL” for “1.57 to 200 mg/mL”.

In brackets after ≈: the same amount, converted by molar mass. Bounds are passed on as bounds.

For orientation: MIC means the least concentration at which growth counts as inhibited. Turning to `CC(=O)N1N=C(N(C(C)=O)C2CCCC2)SC1c1cc2ccccc2nc1Cl` (configuration not stated), the “inhibition zone (IZ)” value was 20.63 mm in the series on Staphylococcus aureus [1], 19.79 mm with Escherichia coli [4], 18.6 mm in the series with Salmonella typhimurium [6] and 19.93 mm with Streptococcus pyogenes [9]. Further, in series [2] (setting [10]), the viability at 48 h was over 80%. Further, the MIC in the series with Streptococcus pyogenes [3] worked out at 32 µg/mL (≈ 76.8 µM); against Staphylococcus aureus [5], 32 µg/mL (≈ 76.8 µM); against Salmonella typhimurium [7], 32 µg/mL (≈ 76.8 µM); against Escherichia coli [8] it was 64 µg/mL (≈ 154 µM).

On to `CC(=O)N(C1=NN(C(C)=O)C(c2cc3ccccc3nc2Cl)S1)c1cc(F)ccc1F` (configuration not stated), for which the “inhibition zone (IZ)” value in the series on Staphylococcus aureus [1] is listed as 17.41 mm; with Escherichia coli [4] it was 20.13 mm; in the series with Salmonella typhimurium [6], 16.67 mm; in the series on Streptococcus pyogenes [9], 14.74 mm. For the same compound, the viability at 48 h in series [2] is over 80%. The MIC in the series on Streptococcus pyogenes [3] was 64 µg/mL (≈ 139 µM); against Staphylococcus aureus [5], 16 µg/mL (≈ 34.7 µM); against Salmonella typhimurium [7] it was 32 µg/mL (≈ 69.4 µM); in the series on Escherichia coli [8] it was 32 µg/mL (≈ 69.4 µM).

For `CC(=O)N(C1=NN(C(C)=O)C(c2cc3cccc(C)c3nc2Cl)S1)c1cc(F)ccc1F` (configuration not stated), the “inhibition zone (IZ)” value amounted to 21.99 mm in the series with Staphylococcus aureus [1], 15.36 mm in the series with Escherichia coli [4], 16.6 mm in the series with Salmonella typhimurium [6] and 16.13 mm in the series with Streptococcus pyogenes [9]. For the same compound, the viability at 48 h in series [2] is over 80%. Besides, the MIC in the series with Streptococcus pyogenes [3] was found to be 16 µg/mL (≈ 33.7 µM); with Staphylococcus aureus [5], 64 µg/mL (≈ 135 µM); against Salmonella typhimurium [7] it was 32 µg/mL (≈ 67.4 µM); in the series with Escherichia coli [8], 64 µg/mL (≈ 135 µM).

For the compound `CC(=O)N(C1=NN(C(C)=O)C(c2cc3cccc(Cl)c3nc2Cl)S1)c1ccc([N+](=O)[O-])cc1` (configuration not stated), the “inhibition zone (IZ)” value in the series with Staphylococcus aureus [1] is 19.81 mm; in the series with Escherichia coli [4], 12.56 mm; in the series with Salmonella typhimurium [6], 17.25 mm; with Streptococcus pyogenes [9] it was 16.32 mm. Further, the viability at 48 h in [2] (setting [10]) was over 80%. Besides, the MIC with Streptococcus pyogenes [3] was determined as 64 µg/mL (≈ 127 µM); in the series with Staphylococcus aureus [5], 32 µg/mL (≈ 63.4 µM); against Salmonella typhimurium [7] it was 32 µg/mL (≈ 63.4 µM); with Escherichia coli [8], 32 µg/mL (≈ 63.4 µM).

With `CC(=O)N(C1=NN(C(C)=O)C(c2cc3ccccc3nc2Cl)S1)c1ccccc1C` (configuration not stated), the “inhibition zone (IZ)” value turned out to be 15.66 mm in the series with Staphylococcus aureus [1], 15.84 mm in the series with Escherichia coli [4], 16.06 mm with Salmonella typhimurium [6] and 17.14 mm with Streptococcus pyogenes [9]. For the same compound, the viability at 48 h in series [2] (setting [10]) is over 80%. For the same compound, the MIC with Streptococcus pyogenes [3] was determined as 16 µg/mL (≈ 36.5 µM); against Staphylococcus aureus [5] it was 32 µg/mL (≈ 72.9 µM); with Salmonella typhimurium [7] it was 32 µg/mL (≈ 72.9 µM); in the series on Escherichia coli [8], 32 µg/mL (≈ 72.9 µM).

In the case of `CC(=O)N(C1=NN(C(C)=O)C(c2cc3ccccc3nc2Cl)S1)c1ccc(C)cc1` (configuration not stated), the “inhibition zone (IZ)” value in the series with Staphylococcus aureus [1] is 18.27 mm; in the series on Escherichia coli [4], 16.4 mm; in the series with Salmonella typhimurium [6], 16.89 mm; in the series on Streptococcus pyogenes [9] it was 17 mm. For the same compound, the viability at 48 h in [2] (setting [10]) was over 80%. The MIC worked out at 16 µg/mL (≈ 36.5 µM) with Streptococcus pyogenes [3], 32 µg/mL (≈ 72.9 µM) against Staphylococcus aureus [5], 64 µg/mL (≈ 146 µM) in the series on Salmonella typhimurium [7] and 32 µg/mL (≈ 72.9 µM) against Escherichia coli [8].

In the case of `CC(=O)N(C1=NN(C(C)=O)C(c2cc3cccc(C)c3nc2Cl)S1)c1ccccc1C` (configuration not stated), the “inhibition zone (IZ)” value in the series with Staphylococcus aureus [1] is listed as 15.8 mm; with Escherichia coli [4] it was 17.9 mm; in the series on Salmonella typhimurium [6], 16.11 mm; with Streptococcus pyogenes [9], 19.14 mm. Also, the viability at 48 h in series [2] (setting [10]) was over 80%. Also, the MIC against Streptococcus pyogenes [3] turned out to be 32 µg/mL (≈ 70.6 µM); in the series with Staphylococcus aureus [5], 64 µg/mL (≈ 141 µM); against Salmonella typhimurium [7] it was 32 µg/mL (≈ 70.6 µM); in the series on Escherichia coli [8], 64 µg/mL (≈ 141 µM).

For the compound `CC(=O)N(C1=NN(C(C)=O)C(c2cc3cccc(Cl)c3nc2Cl)S1)c1ccccc1C` (configuration not stated), the “inhibition zone (IZ)” value with Staphylococcus aureus [1] is reported as 19.76 mm; in the series on Escherichia coli [4], 15.59 mm; with Salmonella typhimurium [6], 16.86 mm; with Streptococcus pyogenes [9] it was 13.84 mm. Also, the viability at 48 h in series [2] (setting [10]) is over 80%. The MIC against Streptococcus pyogenes [3] is 64 µg/mL (≈ 135 µM); in the series with Staphylococcus aureus [5], 16 µg/mL (≈ 33.8 µM); against Salmonella typhimurium [7] it was 32 µg/mL (≈ 67.6 µM); against Escherichia coli [8], 32 µg/mL (≈ 67.6 µM).
